# Test results from PMC2932756 (Chemico-biological interactions, 2010).
# pIC50: −log10 of the molar value.
# Experiments:
# tyrosinase [1] = experiment: Tyrosinase mediated GSH depletion assay; format: biochemical, Mushroom; settings: for Tyrosinase GSH depletion (2 h): 100 μM phenolic agent, 200 μM GSH, tyrosinase/O2, 37 °C
# SK-MEL-28 melanoma cells [2] = experiment: MTT cell viability assay, IC50; format: cell-based, human
# isolated rat hepatocytes = settings: trypan blue exclusion, 2 h incubation; cited from earlier work
# [3] = system: CYP2E1 induced rat liver microsomes; settings: 100 μM, pH 7.4
# SK-MEL-5 melanoma cells = experiment: MTT cell viability assay, SK-MEL-5; format: cell-based, human; settings: CAPE 15 μM, 48 h
# How it was run: (§1)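 24-well plates, 40,000 cells/well (SK-MEL-5 4,000/well) in 400 μL medium with 10% FBS, 24 h adhesion. Media: MEM Alpha for SK-MEL-5, MeWo and C32; DMEM for B16-F0 and B16-F10; McCoy's 5A for Saos-2; Leibovitz's L-15 for SW-620; RPMI for PC-3. Test compound 15 μM for 48 h; MTT 4 h, DMSO solubilisation for 2 h in the dark, A570. Viability relative to each line's untreated control.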
# SK-MEL-28 melanoma cells [4] = experiment: MTT assay using biochemical modulators in SK-MEL-28 melanoma cells; format: cell-based, human; settings: 48 h
# How it was run: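 SK-MEL-28 cells in MEM Alpha with 10% FBS, 40,000/well in 24-well plates, 24 h to adhere. DMSO-dissolved modulators (1-bromoheptane 75 μM, dicoumarol 10 μM, cyclosporin A 15 μM, trifluoperazine 15 μM) added 20 min before test compound. Viability by MTT 48 h after compound addition: 4 h with dye, DMSO solubilisation for 2 h in the dark, A570.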
# [5] = system: CYP2E1 induced rat liver microsomes; experiment: GSH depletion by rat liver P450 microsomal preparation/NADPH/O2; settings: CYP2E1 pyrazole induced microsomes, 2 h incubation
# [6] = target: T1, horseradish peroxidase (HRP) (Armoracia rusticana, UniProt P00433); experiment: Rate of AA and NADH oxidation by HRP/H2O2; format: biochemical
# T1 sequence (P00433 31-338 limits assumed): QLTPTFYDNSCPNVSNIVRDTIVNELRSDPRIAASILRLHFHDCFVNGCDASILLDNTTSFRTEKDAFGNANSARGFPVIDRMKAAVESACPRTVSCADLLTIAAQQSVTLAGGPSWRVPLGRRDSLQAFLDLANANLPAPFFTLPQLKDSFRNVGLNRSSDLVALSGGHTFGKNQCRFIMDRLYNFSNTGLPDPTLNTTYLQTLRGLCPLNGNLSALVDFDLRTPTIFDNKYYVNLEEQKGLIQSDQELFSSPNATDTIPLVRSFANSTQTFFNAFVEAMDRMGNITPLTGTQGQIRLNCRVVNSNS
# SK-MEL-28 cells [7] = experiment: MTT assay in tyrosinase shRNA transfected SK-MEL-28 cells; format: cell-based, human; settings: CAPE 15 μM, 48 h
# How it was run: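 SK-MEL-28 cells seeded at 160,000/well in 6-well plates; after 24 h transfected with tyrosinase shRNA clone (FuGENE6). 24 h later, untransfected, tyrosinase-shRNA and non-specific shRNA cells given test compound 15 μM for a further 48 h. Viability by MTT: 4 h with dye, DMSO solubilisation for 2 h at room temperature in the dark, A570. Three experiments averaged.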
# [8] = system: amelanotic C32 melanoma cells; experiment: Reactive oxygen species; format: cell-based, human; settings: CAPE 15-300 μM
# How it was run: (§2)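 Cells seeded at 40,000/well in black 96-well plates, 24 h at 37 °C. Medium replaced with 2′,7′-dichlorofluorescein diacetate, then test compound added; fluorescence read from the moment of addition (ex 485, em 535 nm). In SK-MEL-28 only: dicoumarol 10 μM, 1-bromoheptane 75 μM, cyclosporin A 15 μM or trifluoperazine 15 μM included. Six replicates averaged.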
# B16-F0 melanoma cells = experiment: MTT cell viability assay, B16-F0; format: cell-based, murine; settings: CAPE 15 μM, 48 h
# How it was run: as §1
# [9] = system: SV40 transformed keratinocytes; settings: read-out: IC50, inhibition of proliferation; 48 h; cited from earlier work
# [10] = system: human leukemia HL-60 cells; settings: read-out: IC50, growth arrest; 48 h; cited from earlier work
# amelanotic C32 cells = experiment: MTT cell viability assay, C32; format: cell-based, human; settings: CAPE 15 μM, 48 h
# How it was run: as §1
# [11] = UV-VIS spectroscopy, stability of CAPE alone in solution; format: physicochemical; settings: CAPE 100 μM alone, phosphate buffer pH 7.4
# How it was run: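 Test compound 100 μM alone in 0.1 M phosphate buffer, pH 7.4, containing 1 mM DETAPAC; UV-visible spectrum recorded as the no-enzyme control for spectra of enzymatic oxidation, which were taken every two minutes.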
# [12] = system: melanocytic SK-MEL-28 cells; experiment: Intracellular GSH measurement, SK-MEL-28; format: cell-based, human; settings: 2 h
# How it was run: (§3)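 Cells from 90-95% confluent cultures seeded at 1 million cells/mL in MEM Alpha with 10% FBS in 24-well plates, 3 h at 37 °C, then given 1 mL medium with test compound (15-200 μM) for 1, 2 or 3 h. Detached with trypsin-EDTA, lysed with 3% sulphosalicylic acid, spun at 14,000 rpm and 4 °C for 10 min; supernatant diluted 10-fold. GSH by DTNB/NADPH (0.3 mM)/GSSG reductase recycling, A405 every 30 s over 4 min.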
# [13] = system: colorectal adenocarcinoma (SW-620) cells; experiment: MTT cell viability assay, SW-620; format: cell-based, human; settings: CAPE 15 μM, 48 h
# How it was run: as §1
# oral cancer cells = settings: read-out: IC50, cytotoxicity; 48 h; cited from earlier work
# [14] = system: osteosarcoma (Saos-2) cells; experiment: MTT cell viability assay, Saos-2; format: cell-based, human; settings: CAPE 15 μM, 48 h
# How it was run: as §1
# tyrosinase [15] = experiment: Rate of AA and NADH oxidation by tyrosinase/O2; format: biochemical, Mushroom
# SK-MEL-28 cells [16] = experiment: Mitochondrial membrane potential; format: cell-based, human
# How it was run: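 SK-MEL-28 cells seeded at 160,000/well in 6-well plates in MEM and left overnight; cyclosporin A 15 μM or ethylenediamine 1 mM added 24 h before test compound (15-50 μM; controls 1% DMSO). After 48 h, TMRM added for 30 min at 37 °C in the dark. Cells detached with versene, pelleted, resuspended in PBS. Flow cytometry on 10,000 events; arithmetic mean fluorescence, triplicates.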
# [17] = system: amelanotic C32 melanoma cells; experiment: Intracellular GSH measurement, C32; format: cell-based, human; settings: 2 h
# How it was run: as §3
# prostate (PC-3) cells = experiment: MTT cell viability assay, PC-3; format: cell-based, human; settings: CAPE 15 μM, 48 h
# How it was run: as §1
# [18] = Partition coefficient, distribution coefficient and water solubility; settings: pH 7.4
# MeWo melanoma cells = experiment: MTT cell viability assay, MeWo; format: cell-based, human; settings: CAPE 15 μM, 48 h
# How it was run: as §1
# B16-F10 melanoma cells = experiment: MTT cell viability assay, B16-F10; format: cell-based, murine; settings: CAPE 15 μM, 48 h
# How it was run: as §1
# [19] = system: melanocytic SK-MEL-28 melanoma cells; experiment: Reactive oxygen species; format: cell-based, human
# How it was run: as §2
# [20] = system: amelanotic SK-MEL-24 cells; experiment: MTT cell viability assay, SK-MEL-24; format: cell-based, human; settings: CAPE 15 μM, 48 h
# SK-MEL-28 melanoma cells [21] = experiment: Apoptosis assay; format: cell-based, human; settings: CAPE 15 μM, 48 h
# How it was run: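 SK-MEL-28 cells seeded at 160,000/well in 6-well plates in MEM and left overnight to attach; some wells transfected with tyrosinase shRNA3 or non-specific shRNA for 24 h. Treated with test compound 15 μM (controls 1% DMSO) for 48 h. Cells detached with versene, washed in PBS, pelleted, stained with annexin V-FITC plus PI in binding buffer for 15 min. Flow cytometry on 10,000 events; annexin+ cells (PI− or PI+) counted apoptotic; triplicates.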
molecule,measurement,setting,value
ferulic acid [FA],Tyrosinase GSH depletion (2 h),tyrosinase [1],46±2%
same,LD50 (day 2) SK-MEL-28,"SK-MEL-28 melanoma cells [2]; MTT assay, 48 h incubation",2 mM
same,LD50 (2 h) rat hepatocytes,isolated rat hepatocytes,25 mM
"O=C(O)/C=C/c1ccccc1 [CinA, cinnamic acid]",Tyrosinase GSH depletion (2 h),tyrosinase [1],40±7%
same,Microsomes GSH depletion (2 h),[3],110±7%
"O=C(O)CCc1ccc(O)cc1 [4-HPP, 4-hydroxypropionic acid]",Tyrosinase GSH depletion (2 h),tyrosinase [1],42±2%
same,LD50 (day 2) SK-MEL-28,"SK-MEL-28 melanoma cells [2]; MTT assay, 48 h incubation",1.5 mM
"O=C(/C=C/c1ccc(O)c(O)c1)OCCc1ccccc1 [CAPE, Caffeic Acid Phenylethyl Ester]",cell viability,SK-MEL-5 melanoma cells,57±3%
same,increase of CAPE toxicity by 1-bromoheptane (BH),SK-MEL-28 melanoma cells [4]; CAPE 7.5 μM + BH 75 μM,26%
same,enhancement of CAPE toxicity by dicoumarol,SK-MEL-28 melanoma cells [4]; CAPE 7.5 μM + dicoumarol 10 μM,39%
same,"viability, CAPE incubated alone",SK-MEL-28 melanoma cells [4]; CAPE 30 μM,23±2%
same,"GSH depleted per mole of CAPE, rat liver microsomes",[5],0.5 mole GSH per one mole of CAPE
same,Rate of NADH oxidation by HRP/H2O2,"[6]; HRP 2 μM, H2O2 100 μM",867 μM (AA and NADH depletion)/CAPE (μM)/HRP (μM)/min
same,Rate of AA oxidation by HRP/H2O2 in the presence of GSH,[6]; with GSH,10 μM GSH depletion/CAPE (μM)/HRP (μM)/min
same,Rate of NADH oxidation by HRP/H2O2 in the presence of GSH,[6]; with GSH,5 μM GSH depletion/CAPE (μM)/HRP (μM)/min
same,"cell viability, tyrosinase shRNA transfected cells",SK-MEL-28 cells [7],87±5%
same,"cell viability, untransfected cells",SK-MEL-28 cells [7],43±6%
same,ROS formation,[8],no significant ROS was formed
same,cell viability,B16-F0 melanoma cells,58±6%
same,pIC50,[9],5.15
same,Tyrosinase GSH depletion (2 h),tyrosinase [1],82±6%
same,"GSH depleted per mole of CAPE, tyrosinase/O2",tyrosinase [1]; 2 h incubation,0.8 mole GSH per mole of CAPE
same,pIC50,[10],5.60
same,cell viability,amelanotic C32 cells,86±4%
same,stability of spectrum in solution (auto-oxidation),[11],stable
same,intracellular GSH depleted,[12]; CAPE 15 μM,11±4%
same,intracellular GSH depleted,[12]; CAPE 50 μM,19±2%
same,intracellular GSH depleted,[12]; CAPE 100 μM,26±1%
same,intracellular GSH depleted,[12]; CAPE 200 μM,54±1%
same,cell viability,[13],89±3%
same,pIC50,oral cancer cells,4.12
same,cell viability,[14],90±6%
same,Rate of NADH oxidation by tyrosinase/O2,"tyrosinase [15]; CAPE 100 μM, tyrosinase 5 U/mL, NADH 200 μM, pH 7.4",10 nM (AA and NADH depletion)/CAPE (μM)/tyrosinase (U/mL)/min
same,Rate of NADH oxidation by tyrosinase/O2 in the presence of GSH,tyrosinase [15]; with GSH 200 μM,0.08 nM GSH depletion/CAPE (μM)/tyrosinase (U/mL)/min
same,decrease in mitochondrial membrane potential,SK-MEL-28 cells [16]; CAPE 15 μM,17±1%
same,decrease in mitochondrial membrane potential in the presence of CS,SK-MEL-28 cells [16]; CAPE 15 μM + CS 15 μM,8±1%
same,decrease in mitochondrial membrane potential in the presence of ethylenediamine,SK-MEL-28 cells [16]; CAPE 15 μM + ethylenediamine 1 mM,4±1%
same,decrease in mitochondrial membrane potential,SK-MEL-28 cells [16]; CAPE 30 μM,20±2%
same,decrease in mitochondrial membrane potential in the presence of CS,SK-MEL-28 cells [16]; CAPE 30 μM + CS 15 μM,12±1%
same,decrease in mitochondrial membrane potential in the presence of ethylenediamine,SK-MEL-28 cells [16]; CAPE 30 μM + ethylenediamine 1 mM,10±1%
same,intracellular GSH depleted,[17]; CAPE 15 μM,3±2%
same,intracellular GSH depleted,[17]; CAPE 50 μM,10±2%
same,intracellular GSH depleted,[17]; CAPE 100 μM,13±3%
same,intracellular GSH depleted,[17]; CAPE 200 μM,24±2%
same,LD50 (day 2) SK-MEL-28 / IC50 (48 h),"SK-MEL-28 melanoma cells [2]; MTT assay, 48 h incubation",15 µM
same,"toxicity relative to caffeic acid, based on IC50 (48 h)",SK-MEL-28 melanoma cells [2]; SK-MEL-28,153 fold
same,cell viability,prostate (PC-3) cells,88±3%
same,ionized at physiological pH,[18],not significantly ionized
same,lipid solubility relative to caffeic acid (antilog LogD),[18],"40,000 fold"
same,cell viability,MeWo melanoma cells,51±6%
same,cell viability,B16-F10 melanoma cells,60±4%
same,"ROS formation, CAPE + BH",[19]; BH 75 μM,11±2 fold
same,"ROS formation, CAPE + TF","[19]; CAPE 15 μM + TF 15 μM, 40 min",5±1 fold
same,"ROS formation, CAPE alone","[19]; CAPE 15 μM, 40 min",8±1 fold
same,ROS formation,"[19]; CAPE 15-300 μM, various time points",concentration- and time-dependent escalation in ROS formation
same,"ROS formation, CAPE + CS",[19]; CS 15 μM,4±1 fold
same,"ROS formation, CAPE + DC",[19]; DC 10 μM,12±2 fold
same,cell viability,[20],81±7%
same,apoptotic cell death,SK-MEL-28 melanoma cells [21],12.5±0.7%
same,increase in apoptotic cell death in comparison to untreated control cells,SK-MEL-28 melanoma cells [21],2.5 fold
